Results as given in ChEMBL document CHEMBL4014306, “Pyrazolopyrimidines as Potent Stimulators for Transient Receptor Potential Canonical 3/6/7 Channels” (J Med Chem, 2017).

Columns and labels:
[1] = target: T1, Short transient receptor potential channel 3 (Homo sapiens, UniProt Q13507); assay: Agonist activity at human TRPC3 expressed in HEK293 cells assessed as induction of membrane depolarization measured for 2.5 mins in presence of 0.5 mM Ca2+ by FLIPR membrane potential dye-based fluorescence assay; format: cell-based
T1 sequence (Q13507 whole entry): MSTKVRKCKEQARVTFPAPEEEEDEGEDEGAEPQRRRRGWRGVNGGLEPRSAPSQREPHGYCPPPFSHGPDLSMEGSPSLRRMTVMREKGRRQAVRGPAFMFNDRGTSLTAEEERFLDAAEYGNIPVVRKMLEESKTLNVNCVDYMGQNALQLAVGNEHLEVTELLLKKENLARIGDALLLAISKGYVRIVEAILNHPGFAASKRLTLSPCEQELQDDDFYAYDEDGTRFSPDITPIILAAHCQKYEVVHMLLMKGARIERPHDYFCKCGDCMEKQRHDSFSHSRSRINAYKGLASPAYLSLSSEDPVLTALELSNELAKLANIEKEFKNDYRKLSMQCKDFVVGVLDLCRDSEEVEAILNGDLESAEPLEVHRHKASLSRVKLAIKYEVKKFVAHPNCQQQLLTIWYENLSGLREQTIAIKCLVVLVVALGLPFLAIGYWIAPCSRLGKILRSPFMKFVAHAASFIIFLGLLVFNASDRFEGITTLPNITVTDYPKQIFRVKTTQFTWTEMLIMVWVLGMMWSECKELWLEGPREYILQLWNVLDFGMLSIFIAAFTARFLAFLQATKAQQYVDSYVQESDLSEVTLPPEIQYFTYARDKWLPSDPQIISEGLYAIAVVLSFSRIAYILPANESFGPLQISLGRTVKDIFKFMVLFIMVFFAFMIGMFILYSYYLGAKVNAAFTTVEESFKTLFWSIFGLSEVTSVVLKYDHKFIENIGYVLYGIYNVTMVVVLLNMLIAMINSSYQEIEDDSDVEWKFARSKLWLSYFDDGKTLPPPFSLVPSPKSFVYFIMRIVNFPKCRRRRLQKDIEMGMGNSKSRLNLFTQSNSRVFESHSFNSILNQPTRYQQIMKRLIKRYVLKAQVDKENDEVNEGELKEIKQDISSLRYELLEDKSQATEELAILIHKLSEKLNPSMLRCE
Method in brief: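 HEK293 cells stably expressing human TRPC3, run on a FlexStation at 32 °C. Loaded with FMP dye, or Fluo-type Ca2+ dye with 2 mM probenecid. Extracellular NaCl/HEPES saline, pH 7.4, with 2 mM Ca2+ (standard) or 0.5 mM Ca2+. Read as F/F0. In 0.5 mM Ca2+, FMP EC50 from a Hill fit, n = 6.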

[2] = target: T2, Short transient receptor potential channel 7 (Homo sapiens, UniProt Q9HCX4); assay: Agonist activity at human TRPC7 expressed in HEK293 cells assessed as increase in intracellular calcium level measured for 2.5 mins in presence of 2 mM Ca2+ by Fluo8-AM dye-based fluorescence assay; format: cell-based
T2 sequence (Q9HCX4 whole entry): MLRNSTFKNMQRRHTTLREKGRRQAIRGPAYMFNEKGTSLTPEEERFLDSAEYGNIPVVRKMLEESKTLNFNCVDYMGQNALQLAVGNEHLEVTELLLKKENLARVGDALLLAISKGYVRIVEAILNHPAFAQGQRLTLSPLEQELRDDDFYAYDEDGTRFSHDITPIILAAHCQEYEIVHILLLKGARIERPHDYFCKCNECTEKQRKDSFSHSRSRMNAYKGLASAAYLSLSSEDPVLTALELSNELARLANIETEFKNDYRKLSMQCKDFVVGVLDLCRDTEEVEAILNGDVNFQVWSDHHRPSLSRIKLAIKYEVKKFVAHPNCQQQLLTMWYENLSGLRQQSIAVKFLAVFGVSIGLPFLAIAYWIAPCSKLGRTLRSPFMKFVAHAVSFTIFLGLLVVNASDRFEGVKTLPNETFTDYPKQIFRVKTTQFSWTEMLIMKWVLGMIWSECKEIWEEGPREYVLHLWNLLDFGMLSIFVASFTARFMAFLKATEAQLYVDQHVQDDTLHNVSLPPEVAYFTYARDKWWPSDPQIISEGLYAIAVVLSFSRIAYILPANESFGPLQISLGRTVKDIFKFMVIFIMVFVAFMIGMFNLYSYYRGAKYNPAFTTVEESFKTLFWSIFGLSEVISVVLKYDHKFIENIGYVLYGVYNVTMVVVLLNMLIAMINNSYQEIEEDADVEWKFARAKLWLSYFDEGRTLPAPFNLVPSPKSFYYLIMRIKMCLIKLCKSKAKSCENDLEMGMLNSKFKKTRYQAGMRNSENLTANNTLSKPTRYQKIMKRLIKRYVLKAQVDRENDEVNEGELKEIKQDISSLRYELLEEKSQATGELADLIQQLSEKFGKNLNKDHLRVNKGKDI

Row | SMILES | EC50 [1] | EC50 [2]
1 | CCOC(=O)N1CCC(c2cc(O)n3nc(C)c(-c4ccc(F)cc4)c3n2)CC1 | 450 nM | 497 nM
2 | Cc1nn2c(O)cc(C3CCN(C(=O)OCc4ccccc4)CC3)nc2c1-c1ccc(Cl)cc1 | 138 nM | 213 nM
3 | Cc1nn2c(O)cc(C3CCN(C(=O)OCc4ccccc4)CC3)nc2c1-c1ccc(F)cc1 | 236 nM | 314 nM
4 | CCOC(=O)N1CCC(c2cc(O)n3nc(C)c(-c4ccc(C(F)(F)F)cc4)c3n2)CC1 | – | 90 nM
